In ChEMBL document CHEMBL1137710, “Synthesis and in vitro antitumor activity of new quinoxaline derivatives” (2009):

Assays:
Format in all cases: functional
SK-MEL-2 = assay: Growth inhibition of human SK-MEL-2 cells after 48 hrs by sulforhodamine B assay; conditions: SK-MEL-2, 48 h
Summary of the method: (§1)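 NCI 60-human-tumor-cell-line panel, with compounds tested over a 5-log dose range. Values are taken from dose-response curves as log10 molar concentrations: GI50 is 50% net growth inhibition, TGI is total growth inhibition, and LC50 is 50% net cell death.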

UACC-62 = assay: Growth inhibition of human UACC62 cells after 48 hrs by sulforhodamine B assay; conditions: UACC-62, 48 h
Summary of the method: (§2)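 Run in the NCI 60-human-tumour-cell-line panel, tested over a 5-log dose range. Dose–response curves gave three values per cell line, each as a log10 molar concentration: GI50 (50% inhibition of net cell growth), TGI (total inhibition of net growth) and LC50 (50% net cell death). The mean graph midpoint is the arithmetic mean over all lines, with insensitive lines entered at the highest concentration tested.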

SK-MEL-5 = assay: Growth inhibition of human SK-MEL-5 cells after 48 hrs by sulforhodamine B assay; conditions: SK-MEL-5, 48 h; summary of the method: as §1
LOX IMVI = assay: Growth inhibition of human LOXIMVI cells after 48 hrs by sulforhodamine B assay; summary of the method: as §1
A549 = assay: Growth inhibition of human A549 cells after 48 hrs by sulforhodamine B assay; conditions: A549, 48 h; summary of the method: as §1
SF-295 = assay: Growth inhibition of human SF295 cells after 48 hrs by sulforhodamine B assay; conditions: SF-295, 48 h; summary of the method: as §1
NCI-H522 = assay: Growth inhibition of human NCI-H522 cells after 48 hrs by sulforhodamine B assay; conditions: NCI-H522, 48 h; summary of the method: as §1
HOP-62 = assay: Growth inhibition of human HOP62 cells after 48 hrs by sulforhodamine B assay; conditions: HOP-62, 48 h; summary of the method: as §1
HCT-116 = assay: Growth inhibition of human HCT116 cells after 48 hrs by sulforhodamine B assay; conditions: HCT-116, 48 h; summary of the method: as §1
OVCAR-4 = assay: Growth inhibition of human OVCAR4 cells after 48 hrs by sulforhodamine B assay; conditions: OVCAR-4, 48 h; summary of the method: as §1
U-251 = assay: Growth inhibition of human U251 cells after 48 hrs by sulforhodamine B assay; conditions: U-251, 48 h; summary of the method: as §2
NCI-H23 = assay: Growth inhibition of human NCI-H23 cells after 48 hrs by sulforhodamine B assay; conditions: NCI-H23, 48 h; summary of the method: as §1
SK-OV-3 = assay: Growth inhibition of human SKOV3 cells after 48 hrs by sulforhodamine B assay; conditions: SK-OV-3, 48 h; summary of the method: as §1
SF-268 [1] = assay: Growth inhibition of human SF268 cells after 48 hrs by sulforhodamine B assay; conditions: SF-268, 48 h; summary of the method: as §1
DU-145 = assay: Growth inhibition of human DU145 cells after 48 hrs by sulforhodamine B assay; conditions: DU-145, 48 h; summary of the method: as §1
NCI-H322M = assay: Growth inhibition of human NCI-H322M cells after 48 hrs by sulforhodamine B assay; summary of the method: as §1
SF-268 [2] = assay: Anticancer activity against human SF268 cells assessed as cell growth at 100 uM after 48 hrs by sulforhodamine B assay; conditions: SF-268, 48 h, read-out: Activity
M14 = assay: Growth inhibition of human M14 cells after 48 hrs by sulforhodamine B assay; conditions: M14, 48 h; summary of the method: as §1
SW-620 = assay: Growth inhibition of human SW620 cells after 48 hrs by sulforhodamine B assay; conditions: SW-620, 48 h; summary of the method: as §2
MCF7 [3] = assay: Growth inhibition of human MCF7 cells after 48 hrs by sulforhodamine B assay; conditions: MCF7, 48 h; summary of the method: as §1
CAKI-1 = assay: Growth inhibition of human Caki1 cells after 48 hrs by sulforhodamine B assay; conditions: CAKI-1, 48 h; summary of the method: as §1
UO-31 = assay: Growth inhibition of human UO31 cells after 48 hrs by sulforhodamine B assay; conditions: UO-31, 48 h; summary of the method: as §2
IGROV-1 = assay: Growth inhibition of human IGROV1 cells after 48 hrs by sulforhodamine B assay; conditions: IGROV-1, 48 h; summary of the method: as §1
NCI-H460 = assay: Anticancer activity against human NCI-H460 cells assessed as cell growth at 100 uM after 48 hrs by sulforhodamine B assay; conditions: NCI-H460, 48 h, read-out: Activity
MCF7 [4] = assay: Anticancer activity against human MCF7 cells assessed as cell growth at 100 uM after 48 hrs by sulforhodamine B assay; conditions: MCF7, 48 h, read-out: Activity
786-0 = assay: Growth inhibition of human 786-0 cells after 48 hrs by sulforhodamine B assay; conditions: 786-0, 48 h; summary of the method: as §1
MDA-MB-435 = assay: Growth inhibition of human MDA-MB-435 cells after 48 hrs by sulforhodamine B assay; conditions: MDA-MB-435, 48 h; summary of the method: as §1
SK-MEL-28 = assay: Growth inhibition of human SK-MEL-28 cells after 48 hrs by sulforhodamine B assay; conditions: SK-MEL-28, 48 h; summary of the method: as §1
K562 = assay: Growth inhibition of human K562 cells after 48 hrs by sulforhodamine B assay; conditions: K562, 48 h; summary of the method: as §1
[5] = Growth inhibition of human […] cells after 48 hrs by sulforhodamine B assay; summary of the method: as §1
[6] = read-out: pLC50 (the source's name) (converted)

Nc1cc(N)c2nc(-c3ccccc3)c(Sc3ccc(Cl)c(Cl)c3)nc2c1
GI50 (SK-MEL-2): 6.17 µM | CC50 (SK-MEL-2; [6]): > 100 µM | TGI (SK-MEL-2; read-out: pTGI (converted)): 30.9 µM | GI50 (UACC-62): 6.76 µM | CC50 (UACC-62; [6]): > 100 µM | TGI (UACC-62; read-out: pTGI (converted)): 42.7 µM | GI50 (SK-MEL-5): 21.4 µM | CC50 (SK-MEL-5; [6]): > 100 µM | TGI (SK-MEL-5; read-out: pTGI (converted)): 95.5 µM | GI50 (LOX IMVI): 7.41 µM | LC50 (LOX IMVI): 72.4 µM | TGI (LOX IMVI; read-out: pTGI (converted)): 24.5 µM | GI50 (A549): 13.5 µM | LC50 (A549): > 100 µM | TGI (A549; read-out: pTGI (converted)): 52.5 µM | GI50 (SF-295): 17.8 µM | LC50 (50% net cell kill) (SF-295): > 100 µM | TGI (SF-295; read-out: pTGI (converted)): 60.3 µM | GI50 (NCI-H522): 7.59 µM | LC50 (NCI-H522): > 100 µM | TGI (NCI-H522; read-out: pTGI (converted)): 33.9 µM | GI50 (HOP-62): 12.3 µM | LC50 (HOP-62): > 100 µM | TGI (HOP-62; read-out: pTGI (converted)): 77.6 µM | GI50 (HCT-116): 9.33 µM | LC50 (concentration causing 50% net cell death) (HCT-116): > 100 µM | TGI (HCT-116; read-out: pTGI (converted)): 47.9 µM | GI50 (OVCAR-4): 20 µM | CC50 (OVCAR-4; [6]): > 100 µM | TGI (OVCAR-4; read-out: pTGI (converted)): > 100 µM | GI50 (U-251): 10.2 µM | LC50 (50% net cell kill) (U-251): > 100 µM | TGI (U-251; read-out: pTGI (converted)): > 100 µM | GI50 (NCI-H23): 12.6 µM | LC50 (50% net cell kill concentration) (NCI-H23): 95.5 µM | TGI (NCI-H23; read-out: pTGI (converted)): 34.7 µM | GI50 (SK-OV-3): 14.8 µM | CC50 (SK-OV-3; [6]): > 100 µM | TGI (SK-OV-3; read-out: pTGI (converted)): 39.8 µM | GI50 (SF-268 [1]): 13.8 µM | LC50 (SF-268 [1]): > 100 µM | TGI (SF-268 [1]; read-out: pTGI (converted)): 51.3 µM | GI50 (DU-145): 1.51 µM | CC50 (DU-145; [6]): 9.77 µM | TGI (DU-145; read-out: pTGI (converted)): 3.8 µM | GI50 (NCI-H322M): 7.08 µM | LC50 (NCI-H322M): > 100 µM | TGI (NCI-H322M; read-out: pTGI (converted)): 35.5 µM | growth at 100 µM (SF-268 [2]): 11% | GI50 (M14): 32.4 µM | CC50 (M14; [6]): > 100 µM | TGI (M14; read-out: pTGI (converted)): > 100 µM | GI50 (SW-620): 20.9 µM | CC50 (SW-620; [6]): > 100 µM | TGI (SW-620; read-out: pTGI (converted)): 83.2 µM | GI50 (MCF7 [3]): 5.25 µM | CC50 (MCF7 [3]; [6]): > 100 µM | TGI (MCF7 [3]; read-out: pTGI (converted)): 38 µM | GI50 (CAKI-1): 15.1 µM | CC50 (CAKI-1; [6]): 89.1 µM | TGI (CAKI-1; read-out: pTGI (converted)): 37.2 µM | GI50 (UO-31): 3.8 µM | CC50 (UO-31; [6]): > 100 µM | TGI (UO-31; read-out: pTGI (converted)): > 100 µM | GI50 (IGROV-1): 2.95 µM | CC50 (IGROV-1; [6]): > 100 µM | TGI (IGROV-1; read-out: pTGI (converted)): 27.5 µM | growth at 100 µM (NCI-H460): 0% | growth at 100 µM (MCF7 [4]): 12% | GI50 (786-0): 23.4 µM | CC50 (786-0; [6]): > 100 µM | TGI (786-0; read-out: pTGI (converted)): 61.7 µM | GI50 (MDA-MB-435): 18.2 µM | CC50 (MDA-MB-435; [6]): > 100 µM | TGI (MDA-MB-435; read-out: pTGI (converted)): 60.3 µM | GI50 (SK-MEL-28): 13.8 µM | CC50 (SK-MEL-28; [6]): > 100 µM | TGI (SK-MEL-28; read-out: pTGI (converted)): 57.5 µM | GI50 (K562): 15.8 µM | LC50 (K562): > 100 µM | TGI (K562; read-out: pTGI (converted)): > 100 µM | GI50 [5]: 3.8 µM | LC50 [5]: > 100 µM | TGI ([5]; read-out: pTGI (converted)): 31.6 µM
